Activity calls are given as the source filed them. The calls are words filed in the database; no cut-off is given here.
Legend:
[1] = Thermal stability of the compound; type: physicochemical
Summary of the method: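 Capture compound incubated 30 min native at 4 °C or denatured at 80 °C as thermal stress. Biological stress was 30 min in HepG2 lysate at 4 and 37 °C. UV irradiation for 10 and 30 min was checked for a single defined photoproduct.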

[2] = target: Prothrombin (Homo sapiens) (UniProt P00734); experiment: Binding affinity to human recombinant thrombin after 1 hr by Western blot analysis
Summary of the method: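 Purified human recombinant thrombin (2 μg) incubated with capture compound for 1 h at 4 °C, with or without preincubation with free drug as competitor. Sample UV-irradiated 10 min, captured on streptavidin beads, then analysed by silver-stained SDS-PAGE and by streptavidin-HRP blot to detect covalent biotinylation.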

[3] = target: T1, Hypoxia up-regulated protein 1 (Homo sapiens) (UniProt Q9Y4L1); experiment: Binding affinity to HYOU1 in human HepG2 cell lysate after 1 hr by capture compound based LC/MS analysis; type: cell-free
T1 sequence (whole entry): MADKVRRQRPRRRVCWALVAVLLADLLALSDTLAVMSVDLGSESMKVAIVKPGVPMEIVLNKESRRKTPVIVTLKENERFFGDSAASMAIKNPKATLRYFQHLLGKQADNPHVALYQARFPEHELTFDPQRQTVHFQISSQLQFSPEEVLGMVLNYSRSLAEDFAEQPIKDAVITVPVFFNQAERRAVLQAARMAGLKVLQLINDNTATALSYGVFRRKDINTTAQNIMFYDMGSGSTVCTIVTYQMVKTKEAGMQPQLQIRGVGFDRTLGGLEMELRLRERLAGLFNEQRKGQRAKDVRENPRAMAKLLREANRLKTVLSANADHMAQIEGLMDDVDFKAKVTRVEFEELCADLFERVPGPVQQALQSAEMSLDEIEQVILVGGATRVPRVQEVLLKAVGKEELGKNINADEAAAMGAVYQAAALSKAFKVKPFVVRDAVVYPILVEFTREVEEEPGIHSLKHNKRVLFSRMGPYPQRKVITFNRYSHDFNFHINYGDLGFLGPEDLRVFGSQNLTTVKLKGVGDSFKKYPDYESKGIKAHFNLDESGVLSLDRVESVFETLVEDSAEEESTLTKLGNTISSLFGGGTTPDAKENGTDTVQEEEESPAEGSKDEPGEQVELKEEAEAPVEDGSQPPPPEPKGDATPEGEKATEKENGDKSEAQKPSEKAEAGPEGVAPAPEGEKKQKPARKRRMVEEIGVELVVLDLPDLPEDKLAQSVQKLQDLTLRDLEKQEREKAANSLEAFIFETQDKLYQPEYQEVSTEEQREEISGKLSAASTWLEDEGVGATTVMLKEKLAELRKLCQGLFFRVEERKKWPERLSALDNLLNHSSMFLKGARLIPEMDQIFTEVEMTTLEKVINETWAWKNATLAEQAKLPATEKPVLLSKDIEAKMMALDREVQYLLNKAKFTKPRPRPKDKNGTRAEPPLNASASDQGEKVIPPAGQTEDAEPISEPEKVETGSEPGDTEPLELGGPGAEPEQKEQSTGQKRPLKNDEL
Summary of the method: (§1)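 Capture compound MS: 400 μg HepG2 or K562 lysate in capture buffer, precleared with streptavidin beads 30 min at 4 °C. Competition controls preincubated 30 min at 4 °C with free drug (10 μL of 1 mM). Capture compound (10 μL of 50 μM) equilibrated 1 h at 4 °C, UV-irradiated 10 min, streptavidin bead pulldown, on-bead trypsin digestion, nanoLC-MS/MS. Spectral counts compared capture vs competition (t test). HepG2 in quadruplicate, K562 in duplicate.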

[4] = target: Adenosine kinase (Homo sapiens) (UniProt P55263); experiment: Binding affinity to ADK in human HepG2 cell lysate after 1 hr by capture compound based LC/MS analysis; type: cell-free; summary of the method: as §1
[5] = target: Histamine N-methyltransferase (Homo sapiens) (UniProt P50135); experiment: Binding affinity to HNMT in human K562 cell lysate after 1 hr by capture compound based LC/MS analysis; type: cell-free; summary of the method: as §1
[6] = target: Adenosine kinase (Homo sapiens) (UniProt P55263); experiment: Binding affinity to ADK in human K562 cell lysate after 1 hr by capture compound based LC/MS analysis; type: cell-free; summary of the method: as §1
[7] = target: Heterogeneous nuclear ribonucleoproteins C1/C2 (Homo sapiens) (UniProt P07910); experiment: Binding affinity to HNRPC in human K562 cell lysate after 1 hr by capture compound based LC/MS analysis; type: cell-free; summary of the method: as §1
[8] = target: T1, Hypoxia up-regulated protein 1 (Homo sapiens); experiment: Binding affinity to HYOU1 in human K562 cell lysate after 1 hr by capture compound based LC/MS analysis; type: cell-free; summary of the method: as §1
[9] = target: Heterogeneous nuclear ribonucleoproteins C1/C2 (Homo sapiens) (UniProt P07910); experiment: Binding affinity to HNRPC in human HepG2 cell lysate after 1 hr by capture compound based LC/MS analysis; type: cell-free; summary of the method: as §1
[10] = target: Histamine N-methyltransferase (Homo sapiens) (UniProt P50135); experiment: Binding affinity to HNMT in human HepG2 cell lysate after 1 hr by capture compound based LC/MS analysis; type: cell-free; summary of the method: as §1
[11] = target: T2, Ribosyldihydronicotinamide dehydrogenase [quinone] (Homo sapiens) (UniProt P16083); experiment: (§2) Displacement of (S)-N4-(2-(4-(4-(4-methyl-3-(4-(pyridin-3-yl)pyrimidin-2-ylamino)phenylcarbamoyl)benzyl)piperazin-1-yl)ethyl)-N1-(15-oxo-19-((3aS,4S,6aR)-2-oxohexahydro-1H-thieno[3,4-d]imidazol-4-yl)-4,7,10-trioxa-14-azanonadecyl)-2-(4-(3-(trifluoromethyl)-3H-diazirin-3-yl)benzamido)succinamide from NQO2 in human K562 cell lysate at 100 uM after 1 hr by Western blot analysis; type: cell-free
T2 sequence (whole entry): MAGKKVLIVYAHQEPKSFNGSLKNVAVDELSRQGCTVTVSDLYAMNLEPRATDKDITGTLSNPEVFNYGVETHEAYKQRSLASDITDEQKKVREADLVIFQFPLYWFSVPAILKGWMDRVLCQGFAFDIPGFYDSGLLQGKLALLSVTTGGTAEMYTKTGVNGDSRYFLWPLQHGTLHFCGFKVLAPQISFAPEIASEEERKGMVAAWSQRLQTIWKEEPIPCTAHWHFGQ
Summary of the method: (§3)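 Lysate (400 μg, precleared with streptavidin beads 30 min at 4 °C) in capture buffer was preincubated with competitor (final 100 μM) for 30 min at 4 °C. […] Streptavidin beads were added for 1 h at 4 °C, followed by anti-NQO2 (1:500) Western blot.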

[12] = target: T2, Ribosyldihydronicotinamide dehydrogenase [quinone] (Homo sapiens); experiment: (§4) Displacement of (S)-N4-(4-(3-(2-((4-carbamimidoylphenylamino)methyl)-1-methyl-N-(pyridin-2-yl)-1H-benzo[d]imidazole-5-carboxamido)propanamido)butyl)-N1-(15-oxo-19-((3aS,4S,6aR)-2-oxohexahydro-1H-thieno[3,4-d]imidazol-4-yl)-4,7,10-trioxa-14-azanonadecyl)-2-(4-(3-(trifluoromethyl)-3H-diazirin-3-yl)benzamido)succinamide from human recombinant NQO2 after 1 hr by silver staining-based SDS PAGE analysis
Summary of the method: (§5)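 Human recombinant NQO2 (1 μg) was preincubated 30 min at 4 °C with competitor, then capture compound was added at 5 μM final (competitors 100 μM final) and equilibrated 1 h at 4 °C. Samples were UV-irradiated 10 min, pulled down on streptavidin beads and resolved by silver-stained SDS-PAGE.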

[13] = target: T2, Ribosyldihydronicotinamide dehydrogenase [quinone] (Homo sapiens); experiment: Displacement of (S)-N4-(2-(4-(4-(4-methyl-3-(4-(pyridin-3-yl)pyrimidin-2-ylamino)phenylcarbamoyl)benzyl)piperazin-1-yl)ethyl)-N1-(15-oxo-19-((3aS,4S,6aR)-2-oxohexahydro-1H-thieno[3,4-d]imidazol-4-yl)-4,7,10-trioxa-14-azanonadecyl)-2-(4-(3-(trifluoromethyl)-3H-diazirin-3-yl)benzamido)succinamide from human recombinant NQO2 after 1 hr by silver staining-based SDS PAGE analysis; summary of the method: as §5
[14] = target: T2, Ribosyldihydronicotinamide dehydrogenase [quinone] (Homo sapiens); experiment: as §2, with “lysate” for “lysate at 100 uM”, “capture compound based LC/MS” for “Western blot”; type: cell-free
Summary of the method: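 K562 lysate (400 μg, precleared) was preincubated with competitor (final 100 μM) for 30 min at 4 °C. Capture compound (final 5 μM) was added for 1 h at 4 °C, then UV-crosslinked 10 min. Proteins were pulled down on streptavidin beads and trypsin-digested on-bead for 16 h at 37 °C, then analysed by nanoLC-Orbitrap MS/MS. Spectral counts in capture versus competition were compared, with duplicate experiments.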

[15] = target: T2, Ribosyldihydronicotinamide dehydrogenase [quinone] (Homo sapiens); experiment: as §2, with “HepG2” for “K562”; type: cell-free; summary of the method: as §3
[16] = target: Vacuolar protein sorting-associated protein 35 (Homo sapiens) (UniProt Q96QK1); experiment: (§6) Displacement of 2-((R)-1-cyclohexyl-2-oxo-2-((S)-2-(4-(N-((S)-6,9,25-trioxo-29-((3aS,4S,6aR)-2-oxohexahydro-1H-thieno[3,4-d]imidazol-4-yl)-8-(4-(3-(trifluoromethyl)-3H-diazirin-3-yl)benzamido)-14,17,20-trioxa-5,10,24-triazanonacosyl)carbamimidoyl)benzylcarbamoyl)azetidin-1-yl)ethylamino)acetic acid from VPS35 in human HepG2 cell lysate after 1 hr by capture compound based LC/MS analysis; type: cell-free; summary of the method: as §1
[17] = target: T3, Leucine-rich repeat-containing protein 59 (Homo sapiens) (UniProt Q96AG4); experiment: as §6, with “LRC59” for “VPS35”; type: cell-free; summary of the method: as §1
T3 sequence (whole entry): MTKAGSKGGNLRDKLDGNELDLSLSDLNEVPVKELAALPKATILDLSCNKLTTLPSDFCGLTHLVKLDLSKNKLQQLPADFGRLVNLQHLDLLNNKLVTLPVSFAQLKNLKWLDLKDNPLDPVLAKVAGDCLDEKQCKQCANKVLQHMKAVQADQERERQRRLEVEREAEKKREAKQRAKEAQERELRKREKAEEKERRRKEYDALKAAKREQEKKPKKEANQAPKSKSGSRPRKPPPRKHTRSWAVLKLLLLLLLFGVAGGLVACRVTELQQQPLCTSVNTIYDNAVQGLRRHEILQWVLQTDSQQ

[18] = target: T4, Ribosyldihydronicotinamide dehydrogenase [quinone] (Homo sapiens, UniProt P16083); experiment: Inhibition of human recombinant NQO2-mediated mitomycin C metabolism using NADH as cosubstrate incubated for 5 mins prior to NADH addition measured after 30 mins by spectrophotometric analysis
T4 sequence (P16083 whole entry): T2 sequence (whole entry)
Summary of the method: (§7)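 NQO2 (0.5 μM) with mitomycin C (50 μM) and four inhibitor concentrations in 100 mM potassium phosphate pH 5.8, 5 min at room temperature. Increasing NADH was then added and A340 followed for 30 min at rt. Ki from Lineweaver–Burk, IC50 from competitive Michaelis–Menten kinetics. Two experiments, duplicate points each.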

[19] = target: T4, Ribosyldihydronicotinamide dehydrogenase [quinone]; experiment: as §4, with “densitometric” for “silver staining-based SDS PAGE”
[20] = target: T4, Ribosyldihydronicotinamide dehydrogenase [quinone]; experiment: Competitive inhibition of human recombinant NQO2-mediated mitomycin C metabolism using NADH as cosubstrate incubated for 5 mins prior to NADH addition measured after 30 mins by Michaelis-Menten plot analysis; summary of the method: as §7
[21] = Inhibition of human alpha thrombin using Boc-Val-Pro-Arg-AMC as substrate after 2 hrs by fluorometric analysis
Summary of the method: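 Human α-thrombin at 5.5 ng/mL final with Boc-Val-Pro-Arg-AMC (15 μM) in 50 mM Tris pH 7.5, 150 mM NaCl, 0.05% Tween 20. Compound tested as 16 two-fold dilutions in DMSO, 2.5 mM to 75 nM. Incubated 2 h at room temperature; fluorescence read at ex 355, em 460 nm for percent inhibition.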

Chain of Heterogeneous nuclear ribonucleoproteins C1/C2 (Homo sapiens) (P07910 whole entry): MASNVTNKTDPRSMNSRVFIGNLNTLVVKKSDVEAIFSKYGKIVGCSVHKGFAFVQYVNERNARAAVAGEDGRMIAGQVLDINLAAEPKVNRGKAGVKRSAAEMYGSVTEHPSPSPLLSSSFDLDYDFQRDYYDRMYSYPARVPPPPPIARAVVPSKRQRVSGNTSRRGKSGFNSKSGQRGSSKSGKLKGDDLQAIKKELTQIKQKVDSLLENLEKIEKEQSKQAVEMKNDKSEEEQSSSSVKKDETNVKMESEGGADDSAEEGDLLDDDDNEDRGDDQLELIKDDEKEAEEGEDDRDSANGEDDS
Chain of Histamine N-methyltransferase (Homo sapiens) (P50135 whole entry): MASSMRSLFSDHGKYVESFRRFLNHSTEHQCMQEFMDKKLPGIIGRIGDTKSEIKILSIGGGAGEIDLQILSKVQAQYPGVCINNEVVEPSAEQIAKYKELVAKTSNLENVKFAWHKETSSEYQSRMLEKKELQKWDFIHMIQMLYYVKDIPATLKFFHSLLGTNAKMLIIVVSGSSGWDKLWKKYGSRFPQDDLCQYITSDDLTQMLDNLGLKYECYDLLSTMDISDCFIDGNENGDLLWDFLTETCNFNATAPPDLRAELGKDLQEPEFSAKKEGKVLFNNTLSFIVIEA
Chain of Adenosine kinase (Homo sapiens) (P55263 2-362 limits assumed): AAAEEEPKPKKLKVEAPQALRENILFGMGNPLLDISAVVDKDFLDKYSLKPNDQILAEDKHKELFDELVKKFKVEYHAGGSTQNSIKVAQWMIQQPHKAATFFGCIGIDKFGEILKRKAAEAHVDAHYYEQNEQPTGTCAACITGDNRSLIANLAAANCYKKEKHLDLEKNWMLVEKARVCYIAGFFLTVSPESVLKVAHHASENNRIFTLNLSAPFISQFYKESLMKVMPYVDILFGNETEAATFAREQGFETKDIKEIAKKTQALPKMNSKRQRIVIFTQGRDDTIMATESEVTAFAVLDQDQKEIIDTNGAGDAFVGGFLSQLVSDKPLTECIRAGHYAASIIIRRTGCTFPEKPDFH

With `N=C(N)c1ccc(CNC(=O)[C@@H]2CCN2C(=O)[C@H](NCC(=O)NCCCCNC(=O)C[C@H](NC(=O)c2ccc(C3(C(F)(F)F)N=N3)cc2)C(=O)NCCCOCCOCCOCCCNC(=O)CCCC[C@@H]2SC[C@@H]3NC(=O)N[C@@H]32)C2CCCCC2)cc1` as the compound, how does the Stability [1] read?
Its Stability is “Stable”.

And the Activity [2]?
The Activity was “Active”.

With `Cn1c(CNc2ccc(C(=N)NCCCCNC(=O)C[C@H](NC(=O)c3ccc(C4(C(F)(F)F)N=N4)cc3)C(=O)NCCCOCCOCCOCCCNC(=O)CCCC[C@@H]3SC[C@@H]4NC(=O)N[C@@H]43)cc2)nc2cc(C(=O)N(CCC(=O)O)c3ccccn3)ccc21` as the compound, how does the Activity [3] read?
The Activity was “Active”.

What about the Activity [4] of the same compound?
Its Activity is “Active”.

And the Activity [5]?
The Activity was “inactive”.

And the Activity [6]?
The Activity was “inactive”.

And the Activity [7]?
The Activity was “inactive”.

And the Activity [8]?
The Activity was “inactive”.

What about the Stability [1] of the same compound?
Its Stability is “Stable”.

And the Activity [9]?
Its Activity is “Active”.

And the Activity [2]?
The Activity was “inactive”.

And the Activity [10]?
Its Activity is “Active”.

Which results are given for `Cc1ccc(NC(=O)c2ccc(CN3CCN(C)CC3)cc2)cc1Nc1nccc(-c2cccnc2)n1`?
Activity [11]: Active; Activity [12]: Active; Activity [13]: Active; Activity [14]: Active; Activity [15]: Active

Which results are given for `N=C(N)c1ccc(CNC(=O)[C@@H]2CCN2C(=O)[C@H](NCC(=O)O)C2CCCCC2)cc1`?
Activity [16]: Active; Activity [17]: Active

What does the source list for `CCOC(=O)CCN(C(=O)c1ccc2c(c1)nc(CNc1ccc(C(=N)N)cc1)n2C)c1ccccn1` [DABIGATRAN ETHYL ESTER]?
Ki [18]: 0.9 µM; IC50 [19]: 1.5 µM; IC50 [20]: 0.8 µM; IC50 [21]: 0.0012 µM

Which results are given for `[H]/N=C(/N)c1ccc(NCc2nc3cc(C(=O)N(CCC(=O)O)c4ccccn4)ccc3n2C)cc1` [DABIGATRAN]?
Ki [18]: 70 µM; IC50 [19]: 11 µM; IC50 [20]: > 10 µM

From ChEMBL document CHEMBL2216748 (J Med Chem, 2012)
